Measurements reported in PMC3216638 (Regulatory peptides, 2009).

Key:
Format in all cases: cell-based, Homo sapiens
[1] = test system: hMC4R/TM4 hMC2R; experiment: […]-NDP-MSH displacement on transfected cells; conditions: read-out: THIQ Ki; whole HEK293 cells, MEM with 0.2% BSA, 1 h
[2] = test system: hMC4R/TM6 hMC2R; experiment: cAMP accumulation; conditions: read-out: THIQ (EC50 (nM)); HEK293 cells, 1 h, 37°C, 1 mM IBMX; agonist
Outline: (§1)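 HEK293 cells stably expressing FLAG-tagged hMC4R chimeras, with one TM swapped for the homologous hMC2R segment, were selected with G418. Cells were incubated in EBSS with test compound (10−10–10−6 M) and 10−3 M IBMX for 1 h at 37°C. The reaction was stopped with ice-cold ethanol and the supernatant dried under nitrogen at 55°C. Duplicate wells, three separate experiments; sigmoid variable-slope fit.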

[3] = test system: hMC4R/TM6 hMC2R; experiment: […]-NDP-MSH displacement on transfected cells; conditions: read-out: THIQ Ki; whole HEK293 cells, MEM with 0.2% BSA, 1 h
[4] = test system: hMC4R/TM3 hMC2R; experiment: cAMP accumulation; conditions: read-out: THIQ (EC50 (nM)); HEK293 cells, 1 h, 37°C, 1 mM IBMX; agonist
Outline: as §1

[5] = test system: hMC4R/TM2 hMC2R; experiment: cAMP accumulation; conditions: read-out: THIQ (EC50 (nM)); HEK293 cells, 1 h, 37°C, 1 mM IBMX; agonist
Outline: as §1

[6] = test system: hMC4R/TM4 hMC2R; experiment: cAMP accumulation; conditions: read-out: THIQ (EC50 (nM)); HEK293 cells, 1 h, 37°C, 1 mM IBMX; agonist
Outline: as §1

[7] = test system: hMC4R/TM2 hMC2R; experiment: […]-NDP-MSH displacement on transfected cells; conditions: read-out: THIQ Ki; whole HEK293 cells, MEM with 0.2% BSA, 1 h
[8] = test system: hMC4R/TM5 hMC2R; experiment: cAMP accumulation; conditions: read-out: THIQ (EC50 (nM)); HEK293 cells, 1 h, 37°C, 1 mM IBMX; agonist
Outline: as §1

[9] = test system: hMC4R/TM5 hMC2R; experiment: […]-NDP-MSH displacement on transfected cells; conditions: read-out: THIQ Ki; whole HEK293 cells, MEM with 0.2% BSA, 1 h
[10] = test system: hMC4R/TM3 hMC2R; experiment: […]-NDP-MSH displacement on transfected cells; conditions: read-out: THIQ Ki; whole HEK293 cells, MEM with 0.2% BSA, 1 h

With O=C(N[C@H](Cc1ccc(Cl)cc1)C(=O)N1CCC(Cn2cncn2)(C2CCCCC2)CC1)[C@H]1Cc2ccccc2CN1 [THIQ, N-(3R)-1 4-tetrahydroisoquinolinium-3-ylcarbonyl-(1R)-1-(4-chlorobenzyl)-2-4-cyclohexyl-4-(1H-1,2,4-triazol-1-ylmethyl)piperidin-1-yl-2-oxoethylamine] the Ki [1] was 7.2 ± 2.3 nM, the EC50 [2] was 2.8 ± 0.6 nM and the Ki [3] was 5.3 ± 0.2 nM. The EC50 [4] was 91 ± 6.2 nM, the EC50 [5] was 3.1 ± 0.3 nM and the EC50 [6] was 3.5 ± 0.3 nM. The Ki [7] was 6.2 ± 0.2 nM, the EC50 [8] was 3.9 ± 0.4 nM and the Ki [9] was 6.7 ± 3.4 nM. The Ki [10] was 76.2 ± 17.3 nM.
